# Experimental data: ChEMBL document CHEMBL1149431 (Bioorg Med Chem Lett, 2006)
# The source made the active and inactive calls. The calls are words filed in the database; no cut-off is given here.
# How the values were obtained:
# [1] = target: Sodium-dependent noradrenaline transporter (Homo sapiens, UniProt P23975); experiment: Inhibition of reuptake of Norepinephrine
# [2] = Metabolic stability by incubation with human liver microsomes; type: ADME, Microsome
# In short: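 Human liver microsomes (4 mg protein/mL) incubated with compound at 23 µM, 37 ± 1 °C, in 50 mM potassium phosphate pH 7.4 with 3 mM MgCl2 and 1 mM EDTA. Sampled at 0, 90 and 180 min; half-life calculated from loss of parent compound.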
# [3] = Metabolic stability by incubation with human hepatocytes; type: ADME, cell-based, Liver, Hepatocyte
# In short: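 Compounds at 23 µM incubated separately with pooled (n = 2) cryopreserved human hepatocytes (2 million cells/mL) in phenol-red-free Waymouth's medium with FBS 4.5%, insulin, glutamine 3.6 mM, pyruvate 4.5 mM, dexamethasone 0.9 µM; 1% methanol. Samples at 0, 180, 360 min quenched in acetonitrile, protein spun off. Half-life from parent disappearance.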
# Rattus norvegicus [4] = experiment: Effect on latency in tail flick in rat after 1,2,4 and 8 hrs of administration of 50 mg/kg, ip; type: functional, organism-based; parameters: dose 50 mg/kg
# In short: (§1)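 Rat tail-flick model; single intraperitoneal dose of 50 mg/kg, with 5 mg/kg ip morphine and saline as controls. Tail-flick latency (s) read at 1, 2, 4 and 8 h after dosing. n = 9–10 per group; significance vs control by Dunnett's test (p<0.05, p<0.01).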
# Rattus norvegicus [5] = experiment: Effect on latency in tail flick in rat after 1 and 2 hrs of administration of 50 mg/kg, ip; type: functional, organism-based; parameters: dose 50 mg/kg; settings: tested as the 2H-labelled form; in short: as §1
# Sodium-dependent noradrenaline transporter, sequence (P23975 whole entry): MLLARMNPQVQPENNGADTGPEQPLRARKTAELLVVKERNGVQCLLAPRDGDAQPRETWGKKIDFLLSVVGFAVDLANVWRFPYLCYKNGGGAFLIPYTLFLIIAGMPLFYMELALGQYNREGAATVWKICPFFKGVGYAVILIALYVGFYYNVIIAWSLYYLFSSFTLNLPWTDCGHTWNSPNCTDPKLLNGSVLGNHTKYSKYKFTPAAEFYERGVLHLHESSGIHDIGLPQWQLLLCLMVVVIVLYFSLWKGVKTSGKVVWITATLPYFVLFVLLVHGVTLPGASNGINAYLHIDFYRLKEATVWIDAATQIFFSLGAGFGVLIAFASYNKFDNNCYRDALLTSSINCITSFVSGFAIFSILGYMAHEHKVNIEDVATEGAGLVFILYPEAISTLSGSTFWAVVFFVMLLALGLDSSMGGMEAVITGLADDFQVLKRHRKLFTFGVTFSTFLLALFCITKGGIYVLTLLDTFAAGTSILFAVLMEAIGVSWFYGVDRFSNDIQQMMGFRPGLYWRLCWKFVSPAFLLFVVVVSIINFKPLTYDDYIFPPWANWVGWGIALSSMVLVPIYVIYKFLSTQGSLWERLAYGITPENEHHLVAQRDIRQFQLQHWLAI
SMILES,IC50 [1] [µM],half-life [2] [h],half-life [3] [h],Activity (Rattus norvegicus [4]),Activity (Rattus norvegicus [4]; tested as the 2H-labelled form),Activity (Rattus norvegicus [5])
[2H]C([2H])([2H])Oc1cccc([C@@]2(O)CCCC[C@@H]2CN(C([2H])([2H])[2H])C([2H])([2H])[2H])c1,2,120,60.2,,,
[2H]C([2H])([2H])Oc1cccc([C@@]2(O)CCCC[C@@H]2CN(C)C)c1,3.6,12.4,22.2,,,
CN(C)C[C@H]1CCCC[C@]1(O)c1cccc(O)c1 [O-DESMETHYL TRAMADOL],> 10,47,26,,,
[2H]C([2H])([2H])N(C[C@H]1CCCC[C@]1(O)c1cccc(O)c1)C([2H])([2H])[2H],6.7,12.4,27.5,,,
COc1cccc([C@@]2(O)CCCC[C@@H]2CN(C)C)c1 [TRAMADOL],0.79,12.3,16.1,Active,Active,Active
[2H]C([2H])([2H])N(C[C@H]1CCCC[C@]1(O)c1cccc(OC)c1)C([2H])([2H])[2H],3.2,9.12,14.2,,,
